Data reported in PMC3530835 (Journal of medicinal chemistry, 2012).
pIC50: −log10 of the molar value. In brackets after ≈: the same amount, converted by molar mass.

Key:
[1] = molecular target: T1, PfGluPho (PfG6PD) (Plasmodium falciparum, UniProt Q8IKU0); assay: PfGluPho primary dose response assay, resazurin/diaphorase-coupled; type: biochemical; conditions: for Decrease in potency relative to 5a: vs. 5a, Table 2
T1 sequence (Q8IKU0 1-910): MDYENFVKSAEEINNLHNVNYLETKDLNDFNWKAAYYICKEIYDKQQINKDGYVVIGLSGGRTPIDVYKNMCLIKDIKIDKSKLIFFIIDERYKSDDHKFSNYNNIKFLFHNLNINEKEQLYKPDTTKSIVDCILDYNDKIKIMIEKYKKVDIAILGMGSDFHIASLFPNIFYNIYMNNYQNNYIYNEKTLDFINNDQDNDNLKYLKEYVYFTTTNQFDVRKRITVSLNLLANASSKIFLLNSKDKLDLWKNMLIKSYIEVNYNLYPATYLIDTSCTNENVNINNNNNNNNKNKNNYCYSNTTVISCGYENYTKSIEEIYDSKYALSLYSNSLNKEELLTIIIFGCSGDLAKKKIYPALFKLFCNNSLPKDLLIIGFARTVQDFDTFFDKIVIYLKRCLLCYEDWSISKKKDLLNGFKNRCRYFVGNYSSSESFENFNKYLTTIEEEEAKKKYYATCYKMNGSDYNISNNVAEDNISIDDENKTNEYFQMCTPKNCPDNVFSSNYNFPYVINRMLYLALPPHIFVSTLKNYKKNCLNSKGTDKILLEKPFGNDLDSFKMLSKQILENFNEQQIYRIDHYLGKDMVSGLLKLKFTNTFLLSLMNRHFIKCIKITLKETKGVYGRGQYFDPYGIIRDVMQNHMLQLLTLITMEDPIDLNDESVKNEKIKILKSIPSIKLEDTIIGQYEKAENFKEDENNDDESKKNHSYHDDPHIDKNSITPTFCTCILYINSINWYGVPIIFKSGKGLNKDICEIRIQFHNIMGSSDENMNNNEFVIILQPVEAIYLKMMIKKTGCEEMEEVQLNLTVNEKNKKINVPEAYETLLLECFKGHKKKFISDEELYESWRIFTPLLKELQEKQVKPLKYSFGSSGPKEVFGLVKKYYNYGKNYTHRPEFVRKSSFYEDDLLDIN

[2] = molecular target: hG6PD (Homo sapiens, UniProt P11413); assay: hG6PD counter screen; type: biochemical; conditions: Figure 3
[3] = molecular target: PfGluPho (Plasmodium falciparum, UniProt Q8IKU0); assay: Mechanism of inhibition; type: biochemical
How it was run: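 Test compound, titrated in DMSO, and G6P or NADP+ varied together. Substrate solution final: 3.3 mM MgCl2, 1 mM TCEP, 0.05 M Tris, plus 5 μM NADP+ (G6P titration) or 25 μM G6P (NADP+ titration). Reaction started with PfGluPho (final 0.2 μg/mL) in 0.005% Tween 20. NADPH fluorescence (ex340/em460) monitored over 10 min; initial slopes taken.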

[4] = Chemical stability; type: physicochemical; conditions: 10 μM, 1% DMSO, 5 equivalents of GSH, PBS pH 7.4, 23 °C, duration of the study
[5] = test system: P. falciparum; assay: P. falciparum in culture; type: cell-based; conditions: Plasmodium falciparum, read-out: IC50 against P. falciparum in culture
How it was run: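 Chloroquine-sensitive 3D7 and chloroquine-resistant Dd2 blood-stage strains. Infected RBCs seeded at 0.25% parasitemia (>70% rings) and 1.25% hematocrit in hypoxanthine-free medium, with varying test compound concentrations and a chloroquine control. Incubated 72 hours. Growth was read as 3H-hypoxanthine incorporation, and IC50 was derived by non-linear regression.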

[6] = Aqueous solubility; type: physicochemical
[7] = molecular target: T1, PfGluPho (PfG6PD); assay: Orthogonal PfGluPho assay, direct detection of NADPH; type: biochemical; conditions: Potency PfG6PD NADPH Kinetic
[8] = PfG6PD IC50, Table 3, necessity of styryl moiety
[9] = Potency PfG6PD Primary Assay, Table 5, Ave. ± S.E.M.
[10] = Potency PfG6PD Primary Assay, Table 6, Ave. ± S.E.M.

Chain of hG6PD (P11413 whole entry): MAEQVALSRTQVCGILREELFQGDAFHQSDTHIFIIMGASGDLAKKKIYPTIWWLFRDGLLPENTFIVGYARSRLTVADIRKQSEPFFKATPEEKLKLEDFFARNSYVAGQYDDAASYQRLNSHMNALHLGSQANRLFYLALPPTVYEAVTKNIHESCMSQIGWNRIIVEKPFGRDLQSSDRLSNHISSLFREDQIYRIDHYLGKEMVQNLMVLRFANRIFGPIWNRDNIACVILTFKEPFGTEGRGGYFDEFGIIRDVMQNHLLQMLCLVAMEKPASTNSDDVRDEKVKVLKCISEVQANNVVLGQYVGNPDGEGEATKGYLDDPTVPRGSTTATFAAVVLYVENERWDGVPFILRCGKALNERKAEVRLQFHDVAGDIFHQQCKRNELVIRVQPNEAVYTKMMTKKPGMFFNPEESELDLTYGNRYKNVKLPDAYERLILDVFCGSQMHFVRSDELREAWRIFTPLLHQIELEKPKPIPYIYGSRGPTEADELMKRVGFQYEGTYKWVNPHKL

CCN1CCCC1CNC(=O)c1ccc2c(c1)NC(=O)CS2 (stereo not drawn) [Compound 3d]
PfG6PD activity (in words) [1]: complete loss of activity | pIC50 [1, 8]: < 4.10

CCN1CCCC1CNC(=O)c1ccc2c(c1)NC(=O)/C(=C/c1ccccc1C)S2 (stereo not drawn) [Compound 5c]
Decrease in potency relative to 5a [1]: 3 fold

CCN1CCCC1CNC(=O)c1ccc2c(c1)NC(=O)/C(=C/c1ccccc1OC)S2 (stereo not drawn) [Compound 5d]
Decrease in potency relative to 5a [1]: 5 fold

CCN1CCCC1CNC(=O)c1ccc2c(c1)NC(=O)C(Cc1ccccc1F)S2 (stereo not drawn) [Compound 10]
PfG6PD activity (in words) [1]: complete loss of activity | pIC50 [1, 8]: < 4.10

CCN1CCC[C@@H]1CNC(=O)c1ccc2c(c1)NC(=O)/C(=C/c1ccccc1F)S2 [Compound 11, (R,Z)-N-((1-ethylpyrrolidin-2-yl)methyl)-2-(2-fluorobenzylidene)-3-oxo-3,4-dihydro-2H-benzo[b][1,4]thiazine-6-carboxamide]
Selectivity for PfGluPho over hG6PD (in words) [2]: selective | Preference for the R-enantiomer versus the S-enantiomer ([1]; 11 vs. 12, Table 4): 8 fold | Type of inhibition vs. G6P ([3]; G6P titration): competing with the substrate | Type of inhibition vs. NADP+ ([3]; NADP+ titration): mixed-type inhibition | Reactivity with GSH (in words) [4]: remained intact | pIC50 [5]: 5.59 | solubility ([6]; 1x PBS, pH 7.4): 71 µg/mL (≈ 167 µM) | solubility ([6]; pION's buffer, pH 5): > 126 µg/mL | solubility ([6]; pION's buffer, pH 6.2): > 126 µg/mL | solubility ([6]; pION's buffer, pH 7.4): 29.4 µg/mL (≈ 69.1 µM)

CC(C)(C)OC(=O)N1CCCC1CNC(=O)c1ccc2c(c1)NC(=O)/C(=C/c1ccccc1F)S2 (stereo not drawn) [Compound 14]
PfG6PD activity (in words) [1]: inactive | pIC50 ([1]; Potency PfG6PD Primary Assay, Table 4, Ave. ± S.E.M.): < 4.10

COc1ccc(/C=C2\Sc3ccc(C(=O)NCCN(C)C)cc3NC2=O)cc1 [Compound 19]
pIC50 [1, 9]: < 4.10 | pIC50 ([7]; Table 5): < 4.10

CCCN(CCC)CCNC(=O)c1ccc2c(c1)NC(=O)/C(=C/c1ccccc1)S2 [Compound 26]
pIC50 [1, 9]: < 4.10

CCCN(CCC)CCNC(=O)c1ccc2c(c1)NC(=O)/C(=C/c1ccc(C)cc1)S2 [Compound 27]
pIC50 [1, 9]: < 4.10

COc1ccc(/C=C2\Sc3ccc(C(=O)NCCN4CCCC4)cc3NC2=O)cc1 [Compound 30]
pIC50 ([7]; Table 6): < 4.10

O=C1Nc2cc(C(=O)NCCN3CCCC3)ccc2S/C1=C\c1ccccc1Cl [Compound 31]
pIC50 ([7]; Table 6): < 4.10

O=C1Nc2cc(C(=O)NCCN3CCOCC3)ccc2S/C1=C\c1ccccc1F [Compound 34]
pIC50 [1, 10]: < 4.10 | pIC50 ([7]; Table 6): < 4.10

O=C1Nc2cc(C(=O)NCCN3CCCCCC3)ccc2S/C1=C\c1ccccc1Cl [Compound 36]
pIC50 ([7]; Table 6): < 4.10

COc1cccc(/C=C2\Sc3ccc(C(=O)NCCN4CCCCCC4)cc3NC2=O)c1 [Compound 37]
pIC50 [1, 10]: < 4.10

COc1ccc(/C=C2\Sc3ccc(C(=O)NCCN4CCCCCC4)cc3NC2=O)cc1 [Compound 38]
pIC50 [1, 10]: < 4.10 | pIC50 ([7]; Table 6): < 4.10

O=C1Nc2cc(C(=O)NCc3ccccc3)ccc2S/C1=C\c1ccccc1F [Compound 41]
pIC50 [1, 10]: < 4.10 | pIC50 ([7]; Table 6): < 4.10

CN(C)c1ccccc1CNC(=O)c1ccc2c(c1)NC(=O)/C(=C/c1ccccc1F)S2 [Compound 42]
pIC50 [1, 10]: < 4.10
